This note sets out measurements from publication PMC3254186 (Frontiers in Pharmacology, 2011).

For orientation: IC50 means the midpoint of a concentration-inhibition curve. A higher IC50 goes with lower potency.

Type in all cases: cell-based
The target of one assay is T1, Kir3.1/3.2 (GIRK) (Homo sapiens, UniProt P48051+P48549).
T1 sequence (P48549 1-501): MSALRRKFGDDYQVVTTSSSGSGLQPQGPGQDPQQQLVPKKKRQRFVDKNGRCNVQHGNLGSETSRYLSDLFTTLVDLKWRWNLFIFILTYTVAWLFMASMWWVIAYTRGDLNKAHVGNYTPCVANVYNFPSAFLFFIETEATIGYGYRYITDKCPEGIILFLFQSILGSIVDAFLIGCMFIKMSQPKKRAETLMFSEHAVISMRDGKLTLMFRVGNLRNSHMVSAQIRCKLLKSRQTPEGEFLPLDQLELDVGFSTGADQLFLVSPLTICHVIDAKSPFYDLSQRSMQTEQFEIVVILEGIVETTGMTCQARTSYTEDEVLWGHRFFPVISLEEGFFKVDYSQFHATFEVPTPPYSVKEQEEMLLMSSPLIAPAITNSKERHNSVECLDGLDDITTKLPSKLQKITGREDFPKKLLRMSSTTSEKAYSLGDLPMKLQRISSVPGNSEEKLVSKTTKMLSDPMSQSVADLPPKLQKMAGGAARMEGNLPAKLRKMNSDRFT
T1 sequence (P48051 1-423): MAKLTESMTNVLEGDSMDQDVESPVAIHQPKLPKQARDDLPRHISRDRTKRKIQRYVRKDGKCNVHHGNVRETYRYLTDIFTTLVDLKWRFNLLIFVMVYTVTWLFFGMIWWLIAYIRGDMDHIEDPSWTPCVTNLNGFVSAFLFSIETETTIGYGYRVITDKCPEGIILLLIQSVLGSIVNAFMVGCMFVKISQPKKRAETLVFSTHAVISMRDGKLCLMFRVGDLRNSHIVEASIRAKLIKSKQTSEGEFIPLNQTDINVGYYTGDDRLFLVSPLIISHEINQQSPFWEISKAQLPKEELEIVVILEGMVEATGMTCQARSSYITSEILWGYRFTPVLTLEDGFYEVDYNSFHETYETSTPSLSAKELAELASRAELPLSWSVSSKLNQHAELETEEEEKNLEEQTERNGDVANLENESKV
Nature of the assay: Whole-cell patch clamp, Kir3.1/3.2 in transfected HEK-293 cells. Summed up: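 HEK-293 cells were transiently co-transfected with channel plus an EGFP marker (Lipofectamine). Pipette: 135 mM KCl, 2 mM MgCl2, 1 mM EGTA, 10 mM HEPES, 2 mM Na2ATP, pH 7.3. Bath: 135 mM NaCl, 5 mM KCl, pH 7.4; some runs used 50 mM KCl. Held at −75 mV and ramped −120 to 120 mV every 5 s, at 20–23°C. Test compound was bath-applied for 2–10 min, then 2 mM BaCl2. CRC n = 4–7. τ taken from the time course.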
(In general: Patch clamp records ionic current or voltage across a cell membrane.)

The target of a further assay is T2, Kir7.1 (Homo sapiens, UniProt O60928).
T2 sequence (O60928 1-360): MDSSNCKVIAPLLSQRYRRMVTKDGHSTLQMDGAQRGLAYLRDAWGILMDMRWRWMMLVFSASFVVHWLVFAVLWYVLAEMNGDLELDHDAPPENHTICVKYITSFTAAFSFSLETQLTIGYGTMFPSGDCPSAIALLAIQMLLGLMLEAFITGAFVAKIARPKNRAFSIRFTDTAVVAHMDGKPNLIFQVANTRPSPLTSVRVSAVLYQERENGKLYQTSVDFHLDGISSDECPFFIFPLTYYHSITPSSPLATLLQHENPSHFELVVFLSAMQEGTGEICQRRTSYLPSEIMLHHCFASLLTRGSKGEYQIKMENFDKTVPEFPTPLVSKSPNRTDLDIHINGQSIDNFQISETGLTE
Nature of the assay: Two-electrode voltage clamp in Xenopus oocytes, Kir7.1. In outline: (§1)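 Stage V–VI Xenopus oocytes were defolliculated with 1 mg/mL collagenase and injected with 0.5–10 ng cRNA. They were kept at 16°C in modified L-15 for 24–72 h. Two-electrode voltage clamp at 20–23°C: held at −75 mV and stepped to −120 mV for 200 ms every 5 s, with current at −120 mV tracked over time. Test compound (50 μM) was perfused, then 2 mM Ba2+. Time constant of inhibition derived.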

The next assay addresses T3, Kir3.1/3.2 (Homo sapiens, UniProt P48051+P48549).
T3 sequence (P48549 1-501): T1 sequence (P48549 1-501)
T3 sequence (P48051 1-423): T1 sequence (P48051 1-423)
Nature of the assay: Two-electrode voltage clamp in Xenopus oocytes, Kir3.1/3.2. Summed up: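 Xenopus oocytes were injected with Kir3.1/3.2 or Kir3.1/3.4 cRNA and voltage-clamped with two electrodes at 20–23°C, with current at −80 mV followed over time. The bath was switched from K+-free to 90 mM K+ to activate the channel. Test compound in 90K was applied continuously at graded concentrations, then 2 mM Ba2+ was added. A final 0K switch measured leak. Time constant derived (n = 6 at 25 μM). Percent inhibition n = 4–6.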
In general terms: In two-electrode clamp one electrode senses voltage and the other passes current.

Another assay deals with T4, Kir2.1 (Homo sapiens, UniProt P63252).
T4 sequence (P63252 1-427): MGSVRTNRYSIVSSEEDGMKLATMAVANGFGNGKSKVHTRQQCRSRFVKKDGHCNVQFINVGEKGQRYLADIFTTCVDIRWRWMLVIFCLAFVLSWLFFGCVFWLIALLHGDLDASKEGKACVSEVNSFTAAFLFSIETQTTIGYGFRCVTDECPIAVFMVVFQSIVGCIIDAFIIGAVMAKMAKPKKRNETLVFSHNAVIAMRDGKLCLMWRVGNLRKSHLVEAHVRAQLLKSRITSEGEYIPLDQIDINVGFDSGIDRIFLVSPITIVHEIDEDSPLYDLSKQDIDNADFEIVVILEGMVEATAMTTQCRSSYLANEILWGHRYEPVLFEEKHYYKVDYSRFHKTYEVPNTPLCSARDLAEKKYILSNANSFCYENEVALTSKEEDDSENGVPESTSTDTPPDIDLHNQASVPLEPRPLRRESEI
Put plainly: Two-electrode voltage clamp in Xenopus oocytes, Kir2.1. Summed up: as §1

Turning to `Cc1ccc(OCC(O)Cn2c(=N)n(Cc3ccccc3)c3ccccc32)cc1` (stereo not shown) [Compound 1, 1-(3-benzyl-2-imino-2,3-dihydro-1H-benzo[d]imidazol-1-yl)-3-(p-tolyloxy)propan-2-ol], the values for the IC50 at Kir3.1/3.2 (GIRK) and against Kir3.1/3.2 were 1.3 µM and around 10 µM, respectively. Further, the “inhibition of GIRK” value against Kir3.1/3.2 (GIRK) (whole-cell patch clamp, HEK-293, 30 μM bath application) was “near complete inhibition”. The “time constant of inhibition of Kir3.1/3.2” value at Kir3.1/3.2 (GIRK) (whole-cell patch clamp, HEK-293, 30 μM, mean ± SEM, n = 5) is on record as 16 ± 1 s. Besides, on Kir7.1 (TEVC oocytes, 50 μM, n = 8), the “time constant of Kir7.1 inhibition” value was found to be 38 ± 6 s. Moreover, the inhibition at 50 µM on Kir7.1 (read-out: inhibition of Kir7.1) worked out at 66 ± 6%; at Kir2.1 (read-out: inhibition of Kir2.1), 30.2 ± 9.4%. Also, at Kir3.1/3.2 (TEVC oocytes, 25 μM, mean ± SEM, n = 6), the “time constant (τ) for inhibition of Kir3.1/3.2 currents” value worked out at 28 ± 4 s. In addition, the inhibition at 10 µM at Kir3.1/3.2 (read-out: inhibition of GIRK current (Kir3.1/3.2)) is around 50%. In addition, the “time constant (τ) of Kir2.1 inhibition” value at Kir2.1 (TEVC oocytes, 50 μM, n = 4) stood at 735 ± 85 s.
